Here are results for 24 compounds from ChEMBL document CHEMBL3632513, “Synthesis of donepezil-based multifunctional agents for the treatment of Alzheimer's disease” (Bioorg Med Chem Lett, 2015).

Series [1] concerns the target Acetylcholinesterase (Electrophorus electricus, UniProt O42275). The series is described as follows: Inhibition of electric eel AChE using acetylthiocholine iodide as substrate preincubated for 15 mins by Ellman's method.
The target in series [2] is Cholinesterase (Equus caballus, UniProt P81908). The series is described as follows: Inhibition of equine serum BuChE using butyrylthiocholine iodide as substrate preincubated for 15 mins by Ellman's method. Background: DTNB colorimetry detects thiols as they appear.
Series [3] in a line: Selectivity ratio of IC50 for equine BuChE to IC50 for electric eel AChE. The gist of the method: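 Both IC50 values come from Ellman's method, using AChE from electric eel and BuChE from equine serum. Selectivity for AChE is calculated as IC50(BuChE)/IC50(AChE).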
Series [4] deals with Amyloid-beta precursor protein (Homo sapiens) (UniProt P05067). Briefly: Inhibition of self-induced amyloid beta (1-42) aggregation (unknown origin) at 25 uM after 48 hrs by thioflavin T fluorescence method. In a few lines: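 Thioflavin T fluorometric assay of self-induced Aβ1–42 aggregation, with test compounds and the curcumin reference each at 25. Results are reported as percent inhibition of aggregation.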

Series [5] in a line: Antioxidant activity assessed as DPPH scavenging activity at 10 to 60 ug/ml after 30 mins.
Series [6] is described as follows: Lipophilicity, log P of the compound by […]. As to conditions: octanol/water. Type of series: physicochemical.
Series [7] has as its target Acetylcholinesterase (Electrophorus electricus) (UniProt O42275). The series is described as follows: Mixed-type of inhibition in electric eel AChE at 0.5 to 2 uM by Lineweaver-Burk plot method.
Series [8] can be described thus: Metal chelating activity of the compound assessed as Zn2+ complex formation after 20 mins by UV-vis spectrophotometry. Type of series: physicochemical.
The target in series [9] is Cholinesterase (Equus caballus) (UniProt P81908). Briefly: Mixed-type of inhibition in equine BuChE at 10 to 40 uM by Lineweaver-Burk plot method.
For series [10] the target is unchanged. Briefly: Non-competitive inhibition in equine BuChE at 10 to 40 uM by Lineweaver-Burk plot method.

Molecules are shown by their SMILES. ≈ marks a conversion by molar mass, not a printed value. Calls of active or inactive are those of the source. No cut-off for these calls is given here.

Chain of Cholinesterase (P81908 whole entry): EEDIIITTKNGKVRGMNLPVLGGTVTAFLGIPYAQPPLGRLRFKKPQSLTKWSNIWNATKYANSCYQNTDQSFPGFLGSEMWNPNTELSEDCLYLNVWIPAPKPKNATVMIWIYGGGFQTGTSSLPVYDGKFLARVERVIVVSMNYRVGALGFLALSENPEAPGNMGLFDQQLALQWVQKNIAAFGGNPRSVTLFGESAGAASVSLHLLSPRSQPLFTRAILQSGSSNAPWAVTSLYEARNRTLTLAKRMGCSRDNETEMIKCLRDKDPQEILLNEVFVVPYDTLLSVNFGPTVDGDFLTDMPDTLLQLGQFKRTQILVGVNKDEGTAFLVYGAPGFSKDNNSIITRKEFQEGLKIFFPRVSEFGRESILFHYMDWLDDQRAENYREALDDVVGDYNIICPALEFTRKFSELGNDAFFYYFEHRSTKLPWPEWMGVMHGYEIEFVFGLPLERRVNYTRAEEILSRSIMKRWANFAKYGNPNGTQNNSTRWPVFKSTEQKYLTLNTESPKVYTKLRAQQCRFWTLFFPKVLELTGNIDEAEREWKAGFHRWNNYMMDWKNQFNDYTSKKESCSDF
Chain of Acetylcholinesterase (O42275 whole entry): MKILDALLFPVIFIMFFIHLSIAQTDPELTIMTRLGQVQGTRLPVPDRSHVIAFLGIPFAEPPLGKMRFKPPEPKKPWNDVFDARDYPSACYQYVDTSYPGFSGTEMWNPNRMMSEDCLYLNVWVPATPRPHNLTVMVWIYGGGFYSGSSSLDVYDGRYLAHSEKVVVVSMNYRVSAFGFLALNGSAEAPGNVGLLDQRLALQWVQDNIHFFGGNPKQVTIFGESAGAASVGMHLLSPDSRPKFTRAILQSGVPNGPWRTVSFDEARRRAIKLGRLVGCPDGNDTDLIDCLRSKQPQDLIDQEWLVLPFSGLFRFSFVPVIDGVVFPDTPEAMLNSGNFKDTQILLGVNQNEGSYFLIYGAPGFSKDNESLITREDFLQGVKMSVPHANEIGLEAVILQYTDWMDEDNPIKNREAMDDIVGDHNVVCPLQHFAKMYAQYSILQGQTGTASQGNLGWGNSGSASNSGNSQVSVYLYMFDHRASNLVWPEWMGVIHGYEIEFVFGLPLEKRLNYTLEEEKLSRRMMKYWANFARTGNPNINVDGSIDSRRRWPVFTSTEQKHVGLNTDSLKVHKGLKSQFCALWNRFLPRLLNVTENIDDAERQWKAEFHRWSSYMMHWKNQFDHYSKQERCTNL
Chain of Amyloid-beta precursor protein (Homo sapiens) (P05067 whole entry): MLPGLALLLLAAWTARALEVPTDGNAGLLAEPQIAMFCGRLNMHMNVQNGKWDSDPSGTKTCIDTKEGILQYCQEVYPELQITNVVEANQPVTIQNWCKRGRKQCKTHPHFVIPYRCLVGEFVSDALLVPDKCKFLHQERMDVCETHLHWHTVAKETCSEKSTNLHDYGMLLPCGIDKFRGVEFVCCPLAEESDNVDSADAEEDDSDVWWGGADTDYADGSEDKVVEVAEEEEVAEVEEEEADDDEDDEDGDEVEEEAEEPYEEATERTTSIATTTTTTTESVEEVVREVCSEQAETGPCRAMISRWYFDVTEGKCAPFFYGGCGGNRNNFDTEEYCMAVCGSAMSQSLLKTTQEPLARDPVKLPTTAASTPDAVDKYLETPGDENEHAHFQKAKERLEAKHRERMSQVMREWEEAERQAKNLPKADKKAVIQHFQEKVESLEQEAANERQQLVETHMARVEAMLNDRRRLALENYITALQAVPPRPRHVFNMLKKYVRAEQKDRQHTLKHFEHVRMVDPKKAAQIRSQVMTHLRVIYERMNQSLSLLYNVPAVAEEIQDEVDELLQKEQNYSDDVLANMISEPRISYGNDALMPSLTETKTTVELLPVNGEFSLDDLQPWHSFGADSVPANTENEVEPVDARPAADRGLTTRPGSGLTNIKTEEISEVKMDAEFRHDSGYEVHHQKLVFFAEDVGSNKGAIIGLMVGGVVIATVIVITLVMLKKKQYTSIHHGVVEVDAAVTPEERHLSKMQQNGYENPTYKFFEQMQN
Chain of Cholinesterase (Equus caballus) (P81908 whole entry): as the sequence (P81908 whole entry) above
Chain of Acetylcholinesterase (Electrophorus electricus) (O42275 24-633 limits assumed): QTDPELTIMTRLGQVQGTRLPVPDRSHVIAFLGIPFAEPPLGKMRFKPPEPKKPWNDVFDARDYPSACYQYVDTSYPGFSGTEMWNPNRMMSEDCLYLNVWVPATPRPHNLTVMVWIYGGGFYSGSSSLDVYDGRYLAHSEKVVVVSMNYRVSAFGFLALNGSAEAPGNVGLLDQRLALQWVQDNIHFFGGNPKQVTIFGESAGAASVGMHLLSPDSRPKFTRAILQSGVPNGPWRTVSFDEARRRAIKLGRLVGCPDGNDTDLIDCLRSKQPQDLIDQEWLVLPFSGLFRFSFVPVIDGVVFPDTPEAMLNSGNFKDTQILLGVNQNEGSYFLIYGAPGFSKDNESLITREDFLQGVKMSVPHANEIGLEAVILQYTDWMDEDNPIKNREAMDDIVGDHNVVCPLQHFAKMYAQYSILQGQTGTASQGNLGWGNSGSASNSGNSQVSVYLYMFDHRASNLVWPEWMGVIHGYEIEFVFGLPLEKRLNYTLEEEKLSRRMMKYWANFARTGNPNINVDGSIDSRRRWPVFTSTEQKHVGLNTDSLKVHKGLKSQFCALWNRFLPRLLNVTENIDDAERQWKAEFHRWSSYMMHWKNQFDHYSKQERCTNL

Regarding `COc1cc2c(cc1OC)C(=O)C(C(=O)Nc1ccccc1Br)C2` (centres undefined), the IC50 in series [1] amounted to 120 nM; in [2] it was 3400 nM; in series [5], 65.44 µg/mL (≈ 168 µM). In addition, the Ratio IC50 in series [3] stood at 28.3. In addition, in series [4], the inhibition was determined as 52.8%. This compound came in with a logP in series [6] of 3.03.
As for `COc1ccccc1NC(=O)C1Cc2cc(OC)c(OC)cc2C1=O` (centres undefined), the IC50 in [1] is 700 nM; in series [2], 4810 nM; in [5], 45.76 µg/mL (≈ 134 µM). The Ratio IC50 in series [3] came to 6.9. For the same compound, the inhibition in series [4] amounted to 25.6%. In series [6], the logP came out at 2.08.
Turning to `CCOc1ccc(NC(=O)C2Cc3cc(OC)c(OC)cc3C2=O)cc1` (centres undefined), the IC50 in [1] stood at 580 nM; in [2], 2610 nM; in [5], 48.16 µg/mL (≈ 136 µM). Moreover, in series [3], the Ratio IC50 was 4.5. Also, the inhibition in series [4] is 40.8%. Besides, in series [6], the logP was 2.42.
On to `COc1cc2c(cc1OC)C(=O)C(C(=O)Nc1cccc(Br)c1)C2` (centres undefined), for which the IC50 in series [1] came out at 330 nM; in series [2] it was 2430 nM; in [5] it was 58.88 µg/mL (≈ 151 µM). Also, in series [3], the Ratio IC50 is 7.4. Besides, the inhibition in [4] was found to be 31.9%. In series [6], this compound returned a logP of 3.03.
As for `COc1cc2c(cc1OC)C(=O)C(C(=O)Nc1cccc(F)c1)C2` (centres undefined), the values for the IC50 in series [1], in [2] and in [5] were 247 nM, 2250 nM and 58.11 µg/mL (≈ 176 µM), respectively. For the same compound, the Ratio IC50 in series [3] worked out at 9.1. The inhibition in series [4] stood at 38.7%. The compound further yielded a logP in series [6] of 2.36.
Take `Cc1c(C)c2c(c(C)c1O)CC[C@@](C)(CCC[C@H](C)CCC[C@H](C)CCCC(C)C)O2` [ALPHA-TOCOPHEROL]: in series [5], the IC50 was found to be 31.74 µg/mL (≈ 73.7 µM).
In the case of `COc1cc2c(cc1OC)C(=O)C(C(=O)Nc1cccc(C)c1)C2` (centres undefined), the IC50 in series [1] was found to be 770 nM; in [2] it was 2240 nM; in series [5] it was 55.83 µg/mL (≈ 172 µM). Further, the Ratio IC50 in series [3] was found to be 2.9. Also, the inhibition in [4] was found to be 19.1%. The same compound had a logP in series [6] of 2.69.
On to `CCc1cccc(NC(=O)C2Cc3cc(OC)c(OC)cc3C2=O)c1` (centres undefined), for which the figures for the IC50 in [1], in series [2] and in series [5] were 670 nM, 2980 nM and 64.11 µg/mL (≈ 189 µM), respectively. In addition, the Ratio IC50 in series [3] came out at 4.4. The same compound had an inhibition in series [4] of 27.4%. This compound also displayed a logP in series [6] of 3.11.
Regarding `CCOc1ccccc1NC(=O)C1Cc2cc(OC)c(OC)cc2C1=O` (centres undefined), the results for the IC50 in series [1], in [2] and in series [5] were 770 nM, 6620 nM and 63.67 µg/mL (≈ 179 µM), respectively. Further, the Ratio IC50 in [3] was 8.6. In series [4], this compound gave an inhibition of 38.1%. Further, in series [6], the logP is 2.42.
As to `CCc1ccc(NC(=O)C2Cc3cc(OC)c(OC)cc3C2=O)cc1` (centres undefined), the IC50 in [1] is 650 nM; in [2], 2960 nM; in series [5] it was 76.15 µg/mL (≈ 224 µM). In addition, the Ratio IC50 in series [3] worked out at 4.6. In addition, the inhibition in series [4] amounted to 32.1%. In series [6], this compound yielded a logP of 3.11.
Regarding `COc1cc2c(cc1OC)C(=O)C(C(=O)Nc1ccc(F)cc1)C2` (centres undefined), the IC50 came out at 110 nM in series [1], 2650 nM in series [2] and 54.96 µg/mL (≈ 167 µM) in [5]. For the same compound, the Ratio IC50 in series [3] is 24.1. Besides, the inhibition in series [4] came out at 45.4%. The same compound gave a logP in [6] of 2.36.
As for `COc1cc2c(cc1OC)C(=O)C(C(=O)Nc1ccccc1Cl)C2` (centres undefined), the IC50 in series [1] is 300 nM; in [2], 7100 nM; in series [5], 65.92 µg/mL (≈ 191 µM). For the same compound, in [3], the Ratio IC50 worked out at 23.7. The compound further registered an inhibition in series [4] of 40.4%. This compound also came in with a logP in series [6] of 2.76.
`Cc1c(C)c2c(c(C)c1O)CCC(C)(C(=O)O)O2` (centres undefined) [TROLOX]: in [5], the IC50 worked out at 20.87 µg/mL (≈ 83.4 µM).
Consider `COc1cc2c(cc1OC)C(=O)C(C(=O)Nc1ccc(Br)cc1)C2` (centres undefined), for which the results for the IC50 in series [1], in [2] and in series [5] were 140 nM, 3660 nM and 72.14 µg/mL (≈ 185 µM), respectively. Moreover, the Ratio IC50 in [3] worked out at 26.1. Moreover, the inhibition in series [4] was found to be 47.6%. The compound further came in with a lipophilicity (logP) in series [6] of 3.03.
Take `COc1cc2c(cc1OC)C(=O)C(C(=O)Nc1cccc(Cl)c1)C2` (centres undefined): the IC50 amounted to 470 nM in series [1], 2240 nM in series [2] and 76.32 µg/mL (≈ 221 µM) in series [5]. The Ratio IC50 in [3] amounted to 4.8. In series [4], this compound yielded an inhibition of 37.4%. In addition, the logP in [6] came out at 2.76.
Take `COc1cc2c(cc1OC)C(=O)C(C(=O)Nc1ccccc1F)C2` (centres undefined): the IC50 was 80 nM in series [1], 3210 nM in series [2] and 75.68 µg/mL (≈ 230 µM) in [5]. Further, the Ratio IC50 in series [3] is 40.1. The compound further registered an inhibition in series [4] of 55.3%. Also, the inhibition result in series [7] was “Active”. Besides, the result in series [8] was Active. Also, the logP in [6] was 2.36.
Regarding `CCc1ccccc1NC(=O)C1Cc2cc(OC)c(OC)cc2C1=O` (centres undefined), the figures for the IC50 in [1], in [2] and in series [5] were 860 nM, 6290 nM and 55 µg/mL (≈ 162 µM), respectively. For the same compound, the Ratio IC50 in series [3] was determined as 7.3. The same compound showed an inhibition in series [4] of 21.8%. The compound further yielded a logP in series [6] of 3.11.
For `COc1cc2c(cc1OC)C(=O)C(C(=O)Nc1ccccc1)C2` (centres undefined), the IC50 in [1] amounted to 920 nM; in series [2], 3150 nM; in series [5] it was 61.28 µg/mL (≈ 197 µM). The Ratio IC50 in series [3] came to 3.4. For the same compound, the inhibition in series [4] is 14.3%. The logP in [6] was determined as 2.2.
On to `CCOc1cccc(NC(=O)C2Cc3cc(OC)c(OC)cc3C2=O)c1` (centres undefined), for which the IC50 came out at 780 nM in series [1], 3870 nM in [2] and 44.89 µg/mL (≈ 126 µM) in series [5]. The Ratio IC50 in [3] was 5. This compound had an inhibition in [4] of 28.3%. The logP in [6] was 2.42.
`COc1cccc(NC(=O)C2Cc3cc(OC)c(OC)cc3C2=O)c1` (centres undefined): the IC50 in series [1] came to 540 nM; in series [2], 2100 nM; in series [5], 38.94 µg/mL (≈ 114 µM). Also, in series [3], the Ratio IC50 was determined as 3.9. The inhibition in series [4] is 30.2%. The inhibition entry in series [9] and in series [10] was “Active” each time. Besides, the result in [8] was Active. The logP in series [6] came out at 2.08.
On to `COc1cc2c(cc1OC)C(=O)C(C(=O)Nc1ccc(C)cc1)C2` (centres undefined), for which the IC50 in [1] came to 840 nM; in [2], 2500 nM; in series [5] it was 67.82 µg/mL (≈ 208 µM). Also, in series [3], the Ratio IC50 is 3.2. The inhibition in series [4] is 26.8%. Besides, the logP in [6] was 2.69.
With `COc1cc2c(cc1OC)C(=O)C(C(=O)Nc1ccc(Cl)cc1)C2` (centres undefined), the values for the IC50 in series [1], in [2] and in series [5] were 500 nM, 4400 nM and 56.76 µg/mL (≈ 164 µM), respectively. The Ratio IC50 in [3] turned out to be 8.8. In series [4], this compound showed an inhibition of 38.2%. The same compound displayed a logP in series [6] of 2.76.
On to `COc1cc2c(cc1OC)C(=O)C(C(=O)Nc1ccccc1C)C2` (centres undefined), for which the IC50 in series [1] stood at 360 nM; in series [2] it was 3060 nM; in series [5], 43.74 µg/mL (≈ 134 µM). Further, the Ratio IC50 in series [3] came to 8.5. The compound further yielded an inhibition in [4] of 40.3%. In [6], the logP was found to be 2.69.
On to `COc1ccc(NC(=O)C2Cc3cc(OC)c(OC)cc3C2=O)cc1` (centres undefined), for which the IC50 stood at 530 nM in series [1], 2900 nM in series [2] and 49.47 µg/mL (≈ 145 µM) in series [5]. The Ratio IC50 in series [3] worked out at 5.5. In addition, the inhibition in [4] stood at 34.5%. The logP in series [6] was 2.08.

As a reminder, the IC50 is the concentration that inhibits the measured activity by half. For orientation: inhibition means the change of the read-out against control, counted positive when it falls. As a reminder, the logP is a log measure of how a compound divides between an organic and an aqueous phase. A higher logP goes with higher lipophilicity.
